# The source made the active and inactive calls. The rule behind the calls is not given here.
# Legend:
# [1] = target: T1, Peroxisome proliferator-activated receptor alpha (Homo sapiens) (UniProt Q07869); assay: Agonist activity at human PPARalpha transfected in HEK293 cells assessed as relative luciferase unit at 50 uM measured after 16 hrs by luciferase reporter gene assay; type: cell-based; conditions: filed as agonist
# T1 sequence (whole entry): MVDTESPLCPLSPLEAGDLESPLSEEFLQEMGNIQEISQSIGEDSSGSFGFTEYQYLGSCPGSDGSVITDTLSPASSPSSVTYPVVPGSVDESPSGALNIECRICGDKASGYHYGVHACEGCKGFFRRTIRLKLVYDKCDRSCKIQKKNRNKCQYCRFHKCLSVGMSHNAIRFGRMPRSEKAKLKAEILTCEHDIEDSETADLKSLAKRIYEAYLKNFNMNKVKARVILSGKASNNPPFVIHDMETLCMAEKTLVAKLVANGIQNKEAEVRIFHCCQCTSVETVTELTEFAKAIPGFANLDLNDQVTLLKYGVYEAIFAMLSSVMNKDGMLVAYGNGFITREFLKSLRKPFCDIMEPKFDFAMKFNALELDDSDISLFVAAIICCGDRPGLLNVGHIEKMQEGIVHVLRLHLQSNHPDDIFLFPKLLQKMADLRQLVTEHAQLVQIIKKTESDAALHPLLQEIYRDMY
# Summary of the method: (§1)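 GAL4-hPPAR (α or γ) plus UAS-luciferase and β-galactosidase transiently co-transfected into HEK293 cells, then treated with 50 μM compound for 16 h. RLU = luciferase/β-galactosidase × time, vehicle (DMSO) set to 1. Mean ± SD, N = 3; one-way ANOVA with Holm–Šidák vs vehicle.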
# [2] = target: T2, Peroxisome proliferator-activated receptor gamma (Mus musculus) (UniProt P37238); assay: Agonist activity at human PPARgamma in mouse 3T3-L1 cells assessed as induction of adipogenic differentiation at 25 uM measured after 11 days by Oil Red O staining analysis; type: cell-based; conditions: filed as agonist, time 11.0 day
# T2 sequence (whole entry): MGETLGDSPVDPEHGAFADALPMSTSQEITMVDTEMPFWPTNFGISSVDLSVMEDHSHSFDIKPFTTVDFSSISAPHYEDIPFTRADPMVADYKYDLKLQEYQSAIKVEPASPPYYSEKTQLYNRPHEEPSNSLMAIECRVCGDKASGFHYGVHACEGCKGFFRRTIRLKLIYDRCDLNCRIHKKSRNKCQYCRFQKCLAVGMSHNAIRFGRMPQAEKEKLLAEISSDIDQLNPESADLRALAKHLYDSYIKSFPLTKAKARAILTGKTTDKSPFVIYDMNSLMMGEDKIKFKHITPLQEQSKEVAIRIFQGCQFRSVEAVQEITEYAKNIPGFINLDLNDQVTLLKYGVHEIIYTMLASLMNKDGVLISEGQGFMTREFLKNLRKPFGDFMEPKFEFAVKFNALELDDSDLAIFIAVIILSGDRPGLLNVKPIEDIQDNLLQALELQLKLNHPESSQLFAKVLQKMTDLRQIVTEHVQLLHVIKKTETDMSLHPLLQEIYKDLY
# Summary of the method: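 3T3-L1 cells differentiated for 11 days (IBMX/dexamethasone/insulin induction, then insulin, then maintenance medium) with 25 μM compound or 10 μM rosiglitazone from day 0. Cells formalin-fixed and stained with 0.6% Oil Red O. Lipid quantified spectrophotometrically after dye extraction.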
# [3] = target: T3, Peroxisome proliferator-activated receptor gamma (Homo sapiens) (UniProt P37231); assay: Agonist activity at human PPARgamma expressed in HEK293 cells assessed as maximal activity by luciferase/beta-galactosidase reporter gene assay relative to rosiglitazone; type: cell-based
# T3 sequence (whole entry): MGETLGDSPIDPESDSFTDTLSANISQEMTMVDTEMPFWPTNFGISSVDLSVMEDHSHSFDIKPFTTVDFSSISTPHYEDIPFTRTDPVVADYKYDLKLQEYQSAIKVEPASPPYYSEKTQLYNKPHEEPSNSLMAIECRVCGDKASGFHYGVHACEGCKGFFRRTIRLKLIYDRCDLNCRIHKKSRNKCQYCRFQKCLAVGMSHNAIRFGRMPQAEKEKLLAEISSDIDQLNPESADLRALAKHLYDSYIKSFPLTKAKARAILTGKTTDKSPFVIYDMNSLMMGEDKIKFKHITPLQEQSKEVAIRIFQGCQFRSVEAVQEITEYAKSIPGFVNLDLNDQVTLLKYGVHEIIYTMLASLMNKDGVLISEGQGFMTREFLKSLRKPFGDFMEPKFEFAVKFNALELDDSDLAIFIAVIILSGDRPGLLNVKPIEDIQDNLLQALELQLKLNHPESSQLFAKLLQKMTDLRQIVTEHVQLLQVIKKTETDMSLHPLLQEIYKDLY
# Summary of the method: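 HEK293 cells in charcoal-stripped FBS, calcium phosphate co-transfected with GAL4-hPPAR LBD fusion, UAS-luciferase and β-galactosidase. Ligand added 6–8 h post transfection, full dose–response, harvested 14–16 h later. Luciferase normalized to β-galactosidase.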
# [4] = target: T1, Peroxisome proliferator-activated receptor alpha (Homo sapiens); assay: Stabilization of human PPARalpha LBD assessed as change in melting temperature at 25 uM by thermal shift assay
# Summary of the method: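 Purified hPPAR LBD at 1 mg/mL (∼25 μM) with ligand (α-LBD at 25 μM; γ- and δ-LBD at 50 μM). Static light scattering at 473 nm from 25 to 70 °C in 0.5 °C steps, 1 °C/min. Tm from four-parameter fit; ΔTm relative to DMSO; mean ± SEM, N = 3.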
# [5] = target: T4, Peroxisome proliferator-activated receptor delta (Homo sapiens) (UniProt Q03181); assay: Stabilization of human PPARdelta LBD assessed as change in melting temperature at 50 uM by thermal shift assay
# T4 sequence (whole entry): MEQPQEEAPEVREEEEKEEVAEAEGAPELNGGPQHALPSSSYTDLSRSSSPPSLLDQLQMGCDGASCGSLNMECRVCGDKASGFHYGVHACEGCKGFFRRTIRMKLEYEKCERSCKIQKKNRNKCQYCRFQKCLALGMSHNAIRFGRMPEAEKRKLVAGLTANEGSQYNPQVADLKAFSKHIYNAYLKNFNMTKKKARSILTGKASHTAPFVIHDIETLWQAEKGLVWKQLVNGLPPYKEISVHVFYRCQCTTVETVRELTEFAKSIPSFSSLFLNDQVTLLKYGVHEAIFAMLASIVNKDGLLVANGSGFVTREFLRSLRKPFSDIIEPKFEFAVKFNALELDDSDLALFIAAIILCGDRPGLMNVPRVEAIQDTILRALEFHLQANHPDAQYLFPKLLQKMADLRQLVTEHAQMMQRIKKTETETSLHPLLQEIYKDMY
# [6] = target: T3, Peroxisome proliferator-activated receptor gamma (Homo sapiens); assay: Stabilization of human PPARgamma LBD assessed as change in melting temperature at 50 uM by thermal shift assay
# [7] = target: T3, Peroxisome proliferator-activated receptor gamma (Homo sapiens); assay: Agonist activity at human PPARgamma transfected in HEK293 cells assessed as relative luciferase unit at 50 uM measured after 16 hrs by luciferase reporter gene assay; type: cell-based; conditions: filed as agonist; summary of the method: as §1
Compound,Activity [1],Activity [2],Emax [3] [%],ΔTm [4] [°C],ΔTm [5] [°C],ΔTm [6] [°C],Activity [7],Emax ([3]; filed as agonist) [%]
CCCCCCCCCCCCCCCc1cccc(OC(C)(C)C(=O)O)c1,Active,Active,30,10.8,11.3,6.3,Active,–
CCCCCCCCCCCCCCCc1cccc(OC(C)=O)c1C(=O)O,Active,Active,–,17.4,12,4.4,Active,> 90
CCCCCC/C=C\CCCCCCCc1cccc(OC(C)(C)C(=O)O)c1,Active,Active,–,3.8,6.8,5.6,Active,> 90
